Source: ChEMBL document CHEMBL1154596, “The effects of C-terminal modifications on the opioid activity of [N-benzylTyr(1)]dynorphin A-(1-11) analogues” (J Med Chem, 2009)
pKi: −log10 of the molar value.

Experiments:
Rattus norvegicus = organism: Rattus norvegicus; assay: Selectivity ratio of Ki for rat kappa opioid receptor to Ki for rat mu opioid receptor
[1] = Selectivity ratio of Ki for rat kappa opioid receptor to Ki for mouse delta opioid receptor
[2] = target: Kappa-type opioid receptor (Rattus norvegicus) (UniProt P34975); assay: Activity at rat kappa opioid receptor expressed in CHO cells assessed as inhibition of adenylyl cyclase activity at 10 uM relative to Dyn A-(1-13)NH2; assay type: functional, cell-based
Method in brief: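 CHO cells stably expressing cloned rat KOR. Adenylyl cyclase inhibition was measured with each peptide at 10 μM. Efficacy is expressed relative to the maximal inhibition by the reference agonist Dyn A-(1-13)NH2 (100 nM). Values are mean ± SEM of at least three independent experiments.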

Mu-type opioid receptor = Mu-type opioid receptor (Rattus norvegicus, UniProt P33535); assay: Displacement of [3H]DAMGO from rat mu opioid receptor expressed in CHO cells; assay type: cell-based
Method in brief: (§1)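 Radioligand competition binding on membranes of CHO cells stably expressing cloned rat KOR, rat MOR or mouse DOR. Ki values are mean ± SEM of at least three independent experiments.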

[3] = target: Delta-type opioid receptor (Mus musculus, UniProt P32300); assay: Displacement of [3H]DPDPE from mouse delta opioid receptor expressed in CHO cells; assay type: cell-based; method in brief: as §1
[4] = target: Kappa-type opioid receptor (Rattus norvegicus, UniProt P34975); assay: Displacement of [3H]diprenorphine from rat kappa opioid receptor expressed in CHO cells; assay type: cell-based
Method in brief: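 Radioligand competition binding on membranes of CHO cells stably expressing cloned rat KOR, rat MOR or mouse DOR. […] Ki values are mean ± SEM of at least three independent experiments.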

Kappa-type opioid receptor (Rattus norvegicus), sequence (P34975 whole entry): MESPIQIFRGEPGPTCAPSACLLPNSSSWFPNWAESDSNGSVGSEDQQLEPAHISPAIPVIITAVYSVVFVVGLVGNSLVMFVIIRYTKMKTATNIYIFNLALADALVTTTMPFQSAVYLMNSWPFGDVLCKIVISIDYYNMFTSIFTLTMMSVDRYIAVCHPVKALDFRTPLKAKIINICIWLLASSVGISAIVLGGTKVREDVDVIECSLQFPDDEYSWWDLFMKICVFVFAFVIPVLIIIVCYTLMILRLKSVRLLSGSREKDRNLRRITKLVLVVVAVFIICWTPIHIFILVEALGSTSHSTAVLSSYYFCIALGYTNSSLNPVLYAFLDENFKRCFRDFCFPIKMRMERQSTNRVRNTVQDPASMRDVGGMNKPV
Kappa-type opioid receptor, sequence (P34975 whole entry): as above
Mu-type opioid receptor, sequence (P33535 whole entry): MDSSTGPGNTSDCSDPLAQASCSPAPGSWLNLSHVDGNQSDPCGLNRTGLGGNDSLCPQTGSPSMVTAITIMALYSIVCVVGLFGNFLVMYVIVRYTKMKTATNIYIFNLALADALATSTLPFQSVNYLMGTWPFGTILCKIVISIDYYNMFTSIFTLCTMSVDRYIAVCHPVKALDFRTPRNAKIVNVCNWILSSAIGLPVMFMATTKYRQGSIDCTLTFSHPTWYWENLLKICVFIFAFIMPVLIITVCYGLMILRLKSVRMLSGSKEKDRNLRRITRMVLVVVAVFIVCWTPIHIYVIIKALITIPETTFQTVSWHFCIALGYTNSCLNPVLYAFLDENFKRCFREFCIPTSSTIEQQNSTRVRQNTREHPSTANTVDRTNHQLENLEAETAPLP
Delta-type opioid receptor, sequence (P32300 whole entry): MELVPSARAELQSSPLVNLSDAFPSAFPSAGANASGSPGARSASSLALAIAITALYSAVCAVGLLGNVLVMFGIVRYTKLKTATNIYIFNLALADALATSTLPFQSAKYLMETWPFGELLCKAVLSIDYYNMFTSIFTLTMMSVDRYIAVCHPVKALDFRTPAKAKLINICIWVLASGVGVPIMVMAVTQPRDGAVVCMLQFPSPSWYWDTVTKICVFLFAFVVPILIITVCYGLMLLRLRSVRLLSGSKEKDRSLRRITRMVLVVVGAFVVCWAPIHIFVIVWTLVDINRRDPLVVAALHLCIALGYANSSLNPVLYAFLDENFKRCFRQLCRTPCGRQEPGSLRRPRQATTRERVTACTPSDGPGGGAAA

SMILES | Ratio Ki (Rattus norvegicus) | Ratio Ki [1] | inhibition [2] [%] | pKi (Mu-type opioid receptor) | pKi [3] | pKi [4]
CC(C)C[C@H](NC(=O)[C@H](Cc1ccccc1)NC(=O)CNC(=O)CNC(=O)[C@H](Cc1ccc(O)cc1)NCc1ccccc1)C(=O)N[C@@H](CCCNC(=N)N)C(=O)N(C)[C@@H](CCCNC(=N)N)C(=O)N[C@H](C)C(=O)N[C@@H](CCCNC(=N)N)C(=O)N1CCC[C@@H]1C(=O)N[C@@H](CCCCN)C(N)=O | 16 | 151 | 70 |  |  | 
CC[C@H](C)[C@H](NC(=O)[C@H](CCCNC(=N)N)N(C)C(=O)[C@H](CCCNC(=N)N)NC(=O)[C@H](CC(C)C)NC(=O)[C@H](Cc1ccccc1)NC(=O)CNC(=O)CNC(=O)[C@H](Cc1ccc(O)cc1)NCc1ccccc1)C(=O)N[C@@H](CCCNC(=N)N)C(=O)N1CCC[C@@H]1C(=O)N[C@@H](CCCCN)C(N)=O |  |  | 70 |  |  | 
CC(C)C[C@H](NC(=O)[C@H](Cc1ccccc1)NC(=O)CNC(=O)CNC(=O)[C@H](Cc1ccc(O)cc1)NCc1ccccc1)C(=O)N[C@@H](CCCNC(=N)N)C(=O)N(C)[C@@H](CCCNC(=N)N)C(=O)N[C@H](C)C(=O)N[C@@H](CCCNC(=N)N)C(=O)N1CCC[C@H]1C(=O)N[C@@H](CCCCN)C(N)=O | 14 | 147 | 70 |  |  | 
CC[C@H](C)[C@H](NC(=O)[C@H](CCCNC(=N)N)N(C)C(=O)[C@H](CCCNC(=N)N)NC(=O)[C@H](CC(C)C)NC(=O)[C@H](Cc1ccccc1)NC(=O)CNC(=O)CNC(=O)[C@H](Cc1ccc(O)cc1)NCc1ccccc1)C(=O)N[C@@H](CCCNC(=N)N)C(=O)N1CCC[C@H]1C(=O)N[C@@H](CCCCN)C(N)=O |  |  | 70 |  |  | 
CC(=O)NC[C@H](NC(=O)[C@H](CCCNC(=N)N)NC(=O)[C@H](CCCNC(=N)N)NC(=O)[C@@H](CC(N)=O)NC(=O)[C@H](Cc1ccccc1)NC(=O)CNC(=O)CNC(=O)[C@H](Cc1ccc(O)cc1)NCc1ccccc1)C(=O)N[C@@H](CCCNC(=N)N)C(=O)N1CCC[C@H]1C(=O)N[C@@H](CCCCN)C(N)=O | 25 | 149 |  | 5.78 | < 5.00 | 7.17
CC(C)C[C@H](NC(=O)[C@H](Cc1ccccc1)NC(=O)CNC(=O)CNC(=O)[C@H](Cc1ccc(O)cc1)NCc1ccccc1)C(=O)N[C@@H](CCCNC(=N)N)C(=O)N[C@@H](CCCNC(=N)N)C(=O)N[C@H](C)C(=O)N[C@@H](CCCNC(=N)N)C(=O)N1CCC[C@@H]1C(=O)N[C@@H](CCCCN)C(N)=O | 15 | 109 | 70 |  |  | 
CC(C)C[C@H](NC(=O)[C@H](Cc1ccccc1)NC(=O)CNC(=O)CNC(=O)[C@H](Cc1ccc(O)cc1)NCc1ccccc1)C(=O)N[C@@H](CCCNC(=N)N)C(=O)N[C@@H](CCCNC(=N)N)C(=O)N[C@H](C)C(=O)N[C@@H](CCCNC(=N)N)C(=O)N1CCC[C@H]1C(=O)N[C@@H](CCCCN)C(N)=O | 11 | 80 | 70 |  |  | 
